{"source": "ChEMBL document CHEMBL1833955", "about": "“Optimization of (arylpiperazinylbutyl)oxindoles exhibiting selective 5-HT₇ receptor antagonist activity” (J Med Chem, 2011)", "key": {"[1]": {"target": "Adrenergic receptor alpha-1 (Rattus norvegicus) (UniProt P15823+P23944+P43140)", "sequence (P15823 whole entry, looked up)": "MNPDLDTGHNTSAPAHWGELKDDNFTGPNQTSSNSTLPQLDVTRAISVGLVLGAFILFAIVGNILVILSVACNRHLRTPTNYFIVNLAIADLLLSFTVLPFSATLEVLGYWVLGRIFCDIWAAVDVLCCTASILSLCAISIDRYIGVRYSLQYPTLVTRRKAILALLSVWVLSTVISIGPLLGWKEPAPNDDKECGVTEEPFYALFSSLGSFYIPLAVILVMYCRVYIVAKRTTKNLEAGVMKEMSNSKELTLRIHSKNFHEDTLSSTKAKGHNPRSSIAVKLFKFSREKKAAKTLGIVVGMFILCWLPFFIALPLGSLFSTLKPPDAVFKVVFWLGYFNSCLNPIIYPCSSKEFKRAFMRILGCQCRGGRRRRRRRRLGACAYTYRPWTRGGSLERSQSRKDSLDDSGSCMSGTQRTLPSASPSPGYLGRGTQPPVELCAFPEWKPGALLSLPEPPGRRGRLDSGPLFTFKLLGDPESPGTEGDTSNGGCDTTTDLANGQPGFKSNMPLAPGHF", "sequence (P23944 whole entry, looked up)": "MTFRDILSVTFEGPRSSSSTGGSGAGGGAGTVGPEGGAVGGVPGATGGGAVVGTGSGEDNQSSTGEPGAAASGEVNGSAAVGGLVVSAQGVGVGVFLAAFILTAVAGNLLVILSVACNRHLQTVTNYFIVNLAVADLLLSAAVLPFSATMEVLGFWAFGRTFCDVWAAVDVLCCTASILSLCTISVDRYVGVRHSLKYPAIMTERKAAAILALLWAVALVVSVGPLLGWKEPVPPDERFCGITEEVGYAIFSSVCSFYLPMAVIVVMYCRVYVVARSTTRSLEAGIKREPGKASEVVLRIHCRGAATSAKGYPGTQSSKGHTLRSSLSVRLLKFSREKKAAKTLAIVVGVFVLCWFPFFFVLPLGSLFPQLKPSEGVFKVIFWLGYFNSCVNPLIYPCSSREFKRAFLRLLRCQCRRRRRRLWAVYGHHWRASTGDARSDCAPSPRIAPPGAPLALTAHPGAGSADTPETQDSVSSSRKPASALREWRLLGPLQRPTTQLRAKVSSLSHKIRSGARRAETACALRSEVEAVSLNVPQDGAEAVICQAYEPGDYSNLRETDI", "sequence (P43140 whole entry, looked up)": "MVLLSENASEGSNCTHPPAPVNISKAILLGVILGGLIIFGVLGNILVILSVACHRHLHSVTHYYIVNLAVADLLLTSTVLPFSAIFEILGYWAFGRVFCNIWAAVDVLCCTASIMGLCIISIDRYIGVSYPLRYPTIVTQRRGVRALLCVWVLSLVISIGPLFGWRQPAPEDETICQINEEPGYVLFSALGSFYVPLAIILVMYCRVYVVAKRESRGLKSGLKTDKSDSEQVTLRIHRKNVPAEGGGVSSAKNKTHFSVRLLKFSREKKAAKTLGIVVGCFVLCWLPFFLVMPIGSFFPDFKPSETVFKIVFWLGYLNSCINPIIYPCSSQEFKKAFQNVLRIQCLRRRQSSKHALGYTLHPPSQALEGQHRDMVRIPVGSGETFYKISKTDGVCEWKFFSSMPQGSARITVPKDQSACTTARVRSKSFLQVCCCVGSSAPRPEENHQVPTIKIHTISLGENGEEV", "assay": "Displacement of [3H]prazosin from alpha1-adrenergic receptor in rat frontal cortex membrane at 10^-7 M after 45 mins by scintillation spectrometry", "type": "cell membranes", "summary_of_the_method": "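Rat frontal cortex membranes (tissue frozen on dry ice, homogenized in 50 mM Tris-HCl pH 7.7, washed by repeated 40 000 g spins at 4 °C) incubated with 0.6 nM [3H]prazosin, 45 min at 25 °C, triplicates; nonspecific binding with 10 μM prazosin. Filtration over GF/B filters presoaked in 0.05% polyethylenimine, scintillation counting; single test concentration 10^-7 M.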"}, "[2]": {"target": "T1, 5-hydroxytryptamine receptor 1A (Rattus norvegicus, UniProt P19327)", "T1 sequence (P19327 whole entry)": "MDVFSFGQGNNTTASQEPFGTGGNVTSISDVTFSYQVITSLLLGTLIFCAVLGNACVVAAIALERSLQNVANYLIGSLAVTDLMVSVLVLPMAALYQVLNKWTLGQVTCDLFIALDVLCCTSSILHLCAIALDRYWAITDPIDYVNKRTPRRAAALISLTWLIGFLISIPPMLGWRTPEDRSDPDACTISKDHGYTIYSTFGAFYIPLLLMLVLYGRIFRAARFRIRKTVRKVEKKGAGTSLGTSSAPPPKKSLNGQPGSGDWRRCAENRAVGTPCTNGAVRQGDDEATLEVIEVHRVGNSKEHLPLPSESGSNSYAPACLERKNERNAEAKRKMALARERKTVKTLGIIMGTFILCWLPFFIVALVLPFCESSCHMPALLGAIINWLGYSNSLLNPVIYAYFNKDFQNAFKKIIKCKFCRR", "assay": "Displacement of [3H]8-OH-DPAT from 5-HT1A receptor in rat frontal cortex membrane after 45 mins by scintillation counting", "type": "cell membranes", "summary_of_the_method": "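Membranes from adult rat frontal cortex, prepared in 50 mM Tris-HCl pH 7.7 with washes and a 37 °C preincubation. Incubation buffer: 6.66 mM CaCl2, 16.66 μM pargyline, 0.166% ascorbic acid. Ligand 1.5 nM [3H]8-OH-DPAT; 10 μM 5-HT defines nonspecific binding. 45 min at 25 °C, GF/B filtration, scintillation counting. Triplicates; Ki from two nine-point curves, single-site fit.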"}, "[3]": {"target": "5-hydroxytryptamine receptor 7 (Homo sapiens, UniProt P34969)", "sequence (P34969 whole entry)": "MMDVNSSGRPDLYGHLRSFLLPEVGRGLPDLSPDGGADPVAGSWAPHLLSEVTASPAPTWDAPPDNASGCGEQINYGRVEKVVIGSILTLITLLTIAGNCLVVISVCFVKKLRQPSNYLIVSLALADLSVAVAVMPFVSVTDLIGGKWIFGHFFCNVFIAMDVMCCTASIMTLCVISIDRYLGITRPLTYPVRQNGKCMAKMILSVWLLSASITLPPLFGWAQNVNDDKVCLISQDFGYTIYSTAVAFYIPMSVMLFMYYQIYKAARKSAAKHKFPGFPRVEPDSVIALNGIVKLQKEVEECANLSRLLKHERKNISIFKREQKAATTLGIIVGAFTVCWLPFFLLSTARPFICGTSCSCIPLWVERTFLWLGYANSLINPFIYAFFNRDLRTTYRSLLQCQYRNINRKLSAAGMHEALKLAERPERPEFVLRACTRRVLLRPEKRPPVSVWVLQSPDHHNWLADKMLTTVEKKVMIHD", "assay": "Displacement of [3H]CT from human 5-HT7 receptor expressed in CHO cells by scintillation spectrometry", "type": "cell-based", "summary_of_the_method": "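Cloned human 5-HT7 receptor from CHO cells, run under the supplier's recommended conditions with [3H]CT. Nonspecific binding with 25 μM clozapine. Ended by GF/C filtration, then scintillation counting. Ki taken from two nine-concentration displacement curves run in triplicate, single-site fit.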"}}}
{"smiles": "O=C1Nc2ccc(F)cc2C1CCCCN1CC=C(c2cccc(C(F)(F)F)c2)CC1", "note": "(stereo not drawn)", "values": [{"measurement": "inhibition", "setting": "[1]", "value": 11, "unit": "%"}, {"measurement": "Ki", "setting": "[2]", "value": 0.055, "unit": "µM"}, {"measurement": "Ki", "setting": "[3]", "value": 0.04, "unit": "µM"}]}
